Experimental data taken from ChEMBL document CHEMBL1150633, “In vitro cytotoxic activity of phenanthroindolizidine alkaloids from Cynanchum vincetoxicum and Tylophora tanakae against drug-sensitive and multidrug-resistant cancer cells” (J Nat Prod, 2002).

Columns and labels:
[1] = Cytotoxicity against drug-sensitive human KB-3-1 cells by MTS/PMS assay
[2] = Cytotoxicity against multidrug-resistant human KBV1 cells by MTS/PMS assay; type: functional, cell-based; settings: KB-V1
How it was run: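 Mycoplasma-free KB-V1 carcinoma cells, selected from KB-3-1 for vinblastine resistance and obtained from the NCI Laboratory of Cell Biology. They show a full multidrug-resistance phenotype including P-170 glycoprotein efflux pump expression. Cytotoxicity expressed as IC50.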

[3] = Resistance index, ratio for IC50 for multidrug-resistant human KBV1 cells to IC50 for drug-sensitive human KB-3-1 cells

Row | Structure (SMILES) | IC50 [1] | IC50 [2] | Ratio IC50 [3]
1 | COc1ccc(C2=C(c3ccc(OC)c(OC)c3)C[C@H]3CCCN3C2)cc1 | 2630 nM | 2440 nM | –
2 | COc1ccc(C2=C(c3ccc(O)cc3)CN3CCC[C@@H]3C2)cc1OC | 403 nM | 425 nM | –
3 | COc1cc2c3c(c4ccc(O)cc4c2cc1OC)CN1CCC[C@@H]1C3 | 7 nM | 10 nM | –
4 | COc1cc2c(cc1O)c1c(c3cc(OC)c(OC)cc32)C[C@H]2CCCN2C1 | 15 nM | 17 nM | –
5 | COc1cc2c3c(c4ccc(OC)c(OC)c4c2cc1OC)C[C@@H]1CCCN1C3 | 43 nM | 54 nM | –
6 | COc1ccc2c3c(c4cc(OC)c(OC)cc4c2c1)C[C@H]1CCCN1C3 [(-)-ANTOFINE] | 16 nM | 14 nM | –
7 | COC(=O)c1ccccc1-c1c2ccc(=N)cc-2oc2cc(N)ccc12.Cl [RHODAMINE123] | 2200 nM | > 500000 nM | >225
8 | COc1cc2c3c(c4cc(OC)c(OC)cc4c2cc1OC)CN1CCC[C@@H]1C3 [TYLOPHORINE] | 214 nM | 173 nM | –
9 | CC[C@]1(O)C[C@@H]2CN(CCc3c([nH]c4ccccc34)[C@@](C(=O)OC)(c3cc4c(cc3OC)N(C)[C@H]3[C@@](O)(C(=O)OC)[C@H](OC(C)=O)[C@]5(CC)C=CCN6CC[C@]43[C@@H]65)C2)C1 [VINBLASTINE] | – | – | 210
